# High-throughput results (PubChem)
# An excerpt weighted towards active compounds, which were near 1.9% of everything screened.
# HCV core dimer: blocks dimerization of HCV core protein; TR-FRET GST/Flag-core106 dimerization, 1536-well; inhibition, % at 5 µM; 0.33% of 300,000 active; AID 1899;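 active = inhibition above the mean of all tested compounds plus 3 SD, set per screening campaign, cut at about 45% in these data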
#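 test system = GST/Flag-tagged HCV core106 proteins | probe or stimulus = Eu donor and XL665 acceptor anti-tag antibodies | times = compound-protein-antibody incubation 4 h at 22.5 °C | signal = TR-FRET, excitation 340 nm, emission 617 and 671 nm | measure = percent inhibition of core106 dimerization signal | controls = wells lacking GST-core106 and wells with excess unlabelled core106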
# NadD inh: NadD (S. aureus) enzyme inhibition. AID 602399. purified NadD enzyme, colorimetric absorbance read-out. 0.78% of 360,000 active. inhibition, % at 20 µM; in the data active = inhibition above about 26%
# VIM-2 inh: blocks Pseudomonas aeruginosa VIM-2 metallo-beta-lactamase; purified VIM-2, nitrocefin hydrolysis, epi-absorbance fluorescence; 0.89% of 290,000 active; inhibition, % at 5.6 µM;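 active = inhibition above the mean of all tested compounds plus 3 SD, cutoff set per screening run, cut at about 7.5% in these data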;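 also: red hydrolysis product quenches plate fluorescence so inhibitors raise well fluorescence; 0% = enzyme with DMSO and 100% = DMSO without enzyme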
# IMP-1 inh: inhibitors of Pseudomonas aeruginosa IMP-1 metallo-beta-lactamase; purified IMP-1, nitrocefin hydrolysis, epi-absorbance fluorescence; inhibition, % at 5.6 µM; 0.45% of 290,000 active;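 active = inhibition above the mean plus 3 SD of all compounds in the same screening run, cut at about 4.5% in these data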;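 also: 0% = IMP-1 with DMSO and 100% = DMSO wells lacking enzyme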
#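 System: Purified IMP-1 | Read-out basis: Percent enzyme inhibition | Controls: IMP-1 with DMSO as 0%, enzyme-free DMSO as 100% | Replicates: One well per compound | Doses: 5.6 µM nominal single concentration | Detection: Epi-absorbance fluorescence, 480 nm excitation, 530 nm emission | Incubation: 25 °C, 15 min preincubation, 25 min reaction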
# * marks the source's active call; other numbers are inactive results; nt = no result given.
SMILES,HCV core dimer,NadD inh,VIM-2 inh,IMP-1 inh
COc1ccc(C2CC(c3ccc(Cl)cc3)n3nc(N)nc3N2)cc1 (stereo not drawn),-3,8,-1,5.0*
COc1ccccc1Sc1nc(-c2ccccn2)ncc1OC,4,4,-1,-4
O=C1c2cccc3c([N+](=O)[O-])ccc(c23)C(=O)N1O,-44,24,8.8*,2
CSc1ccccc1NC(=O)c1noc(C)c1[N+](=O)[O-],-10,-2,-3,-2
O=C(NCCc1ccccc1)c1n[nH]c2ccccc12,-6,-1,-1,-1
COc1cnc(-c2ccccn2)nc1Oc1ccc(Cl)cc1,4,6,6,-4
CCOc1ccc(-c2c(C#N)c(N)nc3c2c(=O)n(C)c(=O)n3C)cc1OC,0,-4,-2,7.6*
N=C1C(c2nc(-c3ccc(F)cc3)cs2)=C(O)CN1CCCN1CCOCC1,-7,-4,12*,0
COc1ccc(C(=O)N/N=C\c2coc3ccccc3c2=O)cc1,8,2,-4,-2
O=C(Nc1nc2c(F)cccc2s1)c1ccco1,-6,3,-3,-3
CSc1cccc(NC(=O)CCS(=O)(=O)c2cccc3nonc23)c1,-5,-7,0,-4
Fc1ccc(-[n+]2nc(Nc3ccccc3)sc2-c2c3ccccc3cc3ccccc23)cc1,-4,16,-3,-3
O=C(c1cccnc1)c1ncc(C(F)(F)F)cc1Cl,8,1,-3,-2
COCCN1C(=O)c2ccccc2C1c1nc2ccccc2[nH]1 (stereo not drawn),nt,-3,nt,nt
C=CCN(C(=O)c1csnn1)C(C(=O)NCc1ccc(F)cc1)c1ccccc1 (stereo not drawn),1,-2,-1,-1
CCCCc1nc(Cl)c(CO)n1Cc1ccc(-c2ccccc2-c2nn[nH]n2)cc1,6,-1,-2,-4
O=c1c2c([N+](=O)[O-])cc([N+](=O)[O-])cc2sn1-c1ccc(Br)cc1,-11,30*,-3,-4
COc1ccc(C(=O)C[n+]2cccc3cc(C)ccc32)cc1,6,-4,1,5.9*
O=C(/C=C/c1ccco1)N1CCCC(c2ccccc2)C1 (stereo not drawn),48*,7,-3,-1
CC(=O)NCc1cc(-c2nn(C)c(=O)c3ccccc23)ccc1C,-6,-3,2,-5
O=S(=O)(Nc1cccc(-c2cn3cccnc3n2)c1)c1ccccc1,4,1,-3,-2
CS(=O)(=O)N(CC(=O)N1CCCCCC1)c1cccc([N+](=O)[O-])c1,-8,-3,-5,-3
COCCCn1c(-c2ccccc2Cl)n[nH]c1=S,-4,-6,10*,-1
N#C/C(=C\c1ccc(N2CCCCC2)c([N+](=O)[O-])c1)c1nn(-c2ccccc2)c(N)c1C#N,20,2,-1,-2
Cc1ccc(C)c(OCCCC(=O)Nc2ccc(N3CCOCC3)cc2)c1,nt,nt,-4,6.3*
SMILES,HCV core dimer,NadD inh,VIM-2 inh,IMP-1 inh
COC(=O)CSc1ncnc2c1sc1nc(-c3ccco3)c3c(c12)CC(C)(C)OC3,64*,nt,-3,1
COc1cc(Cc2ccc(N)c(OC)c2)ccc1N,-6,2,1,-1
CN(Cc1ccccc1)C(=O)[C@@H]1CCCN1C(=O)[C@@H]1CCCN1C(=O)c1cccc2ccccc12,nt,3,nt,nt
O=c1[nH]c(=S)[nH]cc1Oc1ccc(Br)cc1Br,nt,5,nt,nt
CCCOc1ccc2cc(C(=O)NCc3ccccc3)c(=O)oc2c1,58*,1,-2,-3
CCOC(=O)C1=C(COC(=O)c2cc(Br)c(Br)s2)NC(=O)NC1C (stereo not drawn),3,-6,nt,nt
CCCCn1c(O)c(/C=C/C=C/C=Nc2ccccc2)sc1=S,63*,29,-1,1
Cc1ccccc1CSCC(=O)NC(=O)NCc1ccco1,58*,1,-5,-3
O=C(c1ccc(C#CC2(O)CCCCC2)cc1)N1CCN(C(c2ccccc2)c2ccccc2)CC1,53*,24,0,-2
CSc1nnc(-c2ccccc2)n1N,nt,-4,-1,-1
c1ccc(-[n+]2nc(Nc3cccc4ccccc34)sc2-c2c3ccccc3cc3ccccc23)cc1,60*,42*,nt,nt
O=C(Nc1cccc(S(=O)(=O)NC2=NCCCCC2)c1)c1cc(-c2ccncc2)nc2ccccc12,15,20,-5,-4
COc1ccc(N(C)C(=O)c2cc3c(Cl)nc4ccccc4c3s2)cc1,7,-1,-2,-5
Nc1c(C(=O)Nc2ccccc2F)sc2nc(-c3ccco3)ccc12,48*,13,0,-1
